In brackets after ≈: the same amount, converted by molar mass. Activity calls are given as the source filed them. The rule behind the calls is not given here.
Tests used:
[1] = tested on: Klebsiella pneumoniae; experiment: Bactericidal activity against Klebsiella pneumoniae ATCC 12019 incubated for 24 hrs under aerobic condition by MABA; assay type: functional; conditions: ATCC 12019, 24 h
[2] = Half life in Balb/c mouse at 30 mg/kg, po; assay type: ADME, organism-based; conditions: in vivo
How it was run: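 Single 30 mg/kg oral dose in six BALB/c mice; serum half-life and tmax are derived from the concentration–time profile.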

[3] = tested on: Mycobacterium tuberculosis; experiment: Bactericidal activity against Mycobacterium tuberculosis H37Rv at 2 times MIC measured every 24 hrs up to 12 days by time kill assay relative to control; assay type: functional
How it was run: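 Mid-log H37Rv (OD 0.5) is diluted to OD 0.25 and exposed at MIC, 2×MIC or 4×MIC. Every 24 h cultures are diluted 10- to 10,000-fold and plated on 7H10/OADC agar. Plates are incubated 15 days at 37 °C before colony counts.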

[4] = tested on: Escherichia coli; experiment: Bactericidal activity against Escherichia coli ATCC 10798 incubated for 24 hrs under aerobic condition by MABA; assay type: functional; conditions: ATCC 10798, 24 h
[5] = tested on: Staphylococcus aureus; experiment: Antibacterial activity against Staphylococcus aureus BAA 1683 incubated for 24 hrs under aerobic condition by MABA; assay type: functional; conditions: BAA 1683, 24 h, read-out: MIC100
How it was run: (§1)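 Mid-log cultures at OD 0.5 were exposed to serial dilutions under aerobic conditions at 37 °C for 24 h. Resazurin was then added from a 0.08% stock for 1 h. MIC100 was the lowest concentration where the dye stayed blue (pink means growth). Absorbance was also read at 570 and 600 nm.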

[6] = tested on: Bacillus subtilis; experiment: Antibacterial activity against Bacillus subtilis ATCC 6051 incubated for 24 hrs under aerobic condition by MABA; assay type: functional; conditions: ATCC 6051, 24 h, read-out: MIC100; how it was run: as §1
[7] = tested on: Mycobacterium tuberculosis; experiment: Antibacterial activity against Mycobacterium tuberculosis Erdman infected in Balb/c mouse assessed as reduction in bacterial load in lungs at 100 mg/kg, po for 3 weeks starting from 10 days post infection measured on day 21 post infection; assay type: functional, Erdman = ATCC 35801
How it was run: (§2)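 Female BALB/c mice, 7–8 weeks old, are aerosol-infected with Mtb Erdman. From day 10 they receive oral gavage in water for three weeks, in groups of 5. Lungs and spleens are harvested at day 21 post-infection and plated for CFU. Efficacy is the log10 reduction in lung burden versus untreated (vehicle) controls.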

[8] = tested on: Staphylococcus aureus; experiment: Bactericidal activity against Staphylococcus aureus BAA 2094 incubated for 24 hrs under aerobic condition by MABA; assay type: functional; conditions: BAA 2094, 24 h
[9] = tested on: Mycobacterium tuberculosis; experiment: Bactericidal activity against non-replicating Mycobacterium tuberculosis CDC1551 expressing tdTomato infected in mouse J774A.1 cells at 2 times MIC up to 72 hrs by UV-Visible spectroscopic method; assay type: functional, organism-based
How it was run: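 J774A.1 macrophages are seeded at […] cells/well in DMEM and incubated overnight at 37 °C. They are infected with saline-washed Mtb CDC1551-tdTomato (10^6 bacteria, MOI ≈10), and extracellular bacteria are washed off with PBS. Treatment is at 2×MIC, with fluorescence emission read at 581 nm at 24, 48, 72 and 96 h. Survivors are confirmed by serial dilution and plating on 7H11.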

[10] = tested on: Mus musculus; experiment: Toxicity in po dosed Balb/c mouse assessed as effect on health measured for 7 days; assay type: organism-based; conditions: in vivo, 168 h
[11] = tested on: Mycobacterium tuberculosis; experiment: Antibacterial activity against Mycobacterium tuberculosis Erdman infected in Balb/c mouse assessed as reduction in bacterial load in lungs at administered po for 3 weeks starting from 10 days post infection measured on day 21 post infection; assay type: functional, organism-based; conditions: Erdman = ATCC 35801; how it was run: as §2
[12] = tested on: Escherichia coli; experiment: Inhibition of protein translation/transcription in Escherichia coli S30 cell extract at 0.5 ug/ml using circular DNA with pBESTluc after 60 mins by luciferase reporter gene assay; assay type: functional
How it was run: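 Coupled transcription/translation used E. coli S30 extract, amino acid mix and premix, with the pBESTluc template carrying firefly luciferase under the tac promoter. Compounds were added in DMSO and reactions were started with DNA. Incubation was 60 min at 37 °C, stopped on ice, and luciferase was read after adding assay substrate.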

[13] = tested on: Staphylococcus aureus; experiment: Bactericidal activity against Staphylococcus aureus BAA 44 incubated for 24 hrs under aerobic condition by MABA; assay type: functional; conditions: BAA 44, 24 h
[14] = tested on: Klebsiella pneumoniae; experiment: Antibacterial activity against Klebsiella pneumoniae ATCC 12019 incubated for 24 hrs under aerobic condition by MABA; assay type: functional; conditions: ATCC 12019, 24 h, read-out: MIC100; how it was run: as §1
[15] = tested on: Streptococcus salivarius; experiment: Bactericidal activity against Streptococcus salivarius ATCC 6301 incubated for 24 hrs under aerobic condition by MABA; assay type: functional; conditions: ATCC 6301, 24 h
[16] = tested on: Enterococcus faecalis; experiment: Bactericidal activity against Enterococcus faecalis ATCC 349 incubated for 24 hrs under aerobic condition by MABA; assay type: functional; conditions: ATCC 349, 24 h
[17] = tested on: Staphylococcus aureus; experiment: Antibacterial activity against Staphylococcus aureus ATCC 25923 incubated for 24 hrs under aerobic condition by MABA; assay type: functional; conditions: ATCC 25923, 24 h, read-out: MIC100; how it was run: as §1
[18] = AUC (0 to 24 hrs) in Balb/c mouse lung at 30 mg/kg, po; assay type: ADME, organism-based; design: dose 30 mg/kg, time < 24 hr, route oral; conditions: in vivo
[19] = tested on: Bacillus subtilis; experiment: Bactericidal activity against Bacillus subtilis ATCC 6051 incubated for 24 hrs under aerobic condition by MABA; assay type: functional; conditions: ATCC 6051, 24 h
[20] = tested on: Mycobacterium tuberculosis; experiment: Antibacterial activity against Mycobacterium tuberculosis Erdman infected in Balb/c mouse assessed as reduction in bacterial load in lungs at 50 mg/kg, po for 3 weeks starting from 10 days post infection measured on day 21 post infection; assay type: functional, Erdman = ATCC 35801; how it was run: as §2
[21] = Half life in Balb/c mouse at 3 mg/kg, iv; assay type: ADME, organism-based; conditions: in vivo
How it was run: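 Single 3 mg/kg IV dose in three BALB/c mice; serum half-life is derived from the concentration–time profile.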

[22] = tested on: Acinetobacter baumannii; experiment: Bactericidal activity against Acinetobacter baumannii ATCC 19606 incubated for 24 hrs under aerobic condition by MABA; assay type: functional; conditions: ATCC 19606 = CIP 70.34 = JCM 6841, 24 h
[23] = Cmax in Balb/c mouse serum at 30 mg/kg, po; assay type: ADME, organism-based; design: dose 30 mg/kg, route oral
How it was run: (§3)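 Single oral dose of 30 mg/kg in BALB/c mice (n = 6). Serum PK parameters were t1/2, tmax, Cmax and AUC over 0–24 h and to infinity. Oral bioavailability F was calculated against the 3 mg/kg IV dose.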

[24] = Cmax in Balb/c mouse lung at 30 mg/kg, po; assay type: ADME, organism-based; design: dose 30 mg/kg, route oral
[25] = Half life in Sprague-Dawley rat liver microsomes at 500 ng/ml preincubated for 5 mins followed by NADPH addition by C-MS/MS analysis; assay type: ADME, microsome
[26] = AUC (0 to infinity) in Balb/c mouse at 30 mg/kg, po; assay type: ADME, organism-based; design: dose 30 mg/kg, route oral, time infinity; conditions: in vivo; how it was run: as §3
[27] = tested on: Enterococcus faecalis; experiment: Antibacterial activity against Enterococcus faecalis ATCC 349 incubated for 24 hrs under aerobic condition by MABA; assay type: functional; conditions: ATCC 349, 24 h, read-out: MIC100; how it was run: as §1
[28] = Solubility in water at 10 mg after 24 hrs by HPLC analysis; assay type: physicochemical
[29] = tested on: Mycobacterium tuberculosis; experiment: Antibacterial activity against Mycobacterium tuberculosis Erdman infected in Balb/c mouse assessed as reduction in bacterial load in lungs at 200 mg/kg, po for 3 weeks starting from 10 days post infection measured on day 21 post infection; assay type: functional, Erdman = ATCC 35801; how it was run: as §2

Question: With CC[C@]1(C)C[C@@H](OC(=O)CSC(C)(C)CNC(=O)[C@H](N)CC(C)C)[C@]2(C)[C@H](C)CC[C@]3(CC[C@@H](O)[C@H]32)[C@@H](C)[C@@H]1O as the compound, how does the MBC [1] read?
Answer: Its MBC is 25 µg/mL (≈ 42.9 µM).

Question: What about the half-life [2] of the same compound?
Answer: The half-life was 4.02 h.

Question: And the Activity [3]?
Answer: The Activity was 100%.

Question: What about the MBC [4] of the same compound?
Answer: The MBC was greater than 25 µg/mL.

Question: And the MIC [5]?
Answer: The MIC was greater than 25 µg/mL.

Question: And the MIC [6]?
Answer: Its MIC is 25 µg/mL (≈ 42.9 µM).

Question: What about the “log(activity)” value [7] of the same compound?
Answer: The value was 0.2.

Question: And the MBC [8]?
Answer: The MBC was greater than 25 µg/mL.

Question: What about the Activity [9] of the same compound?
Answer: The Activity was “Active”.

Question: And the MTD [10]?
Answer: Its MTD is greater than 200 mg/kg.

Question: What about the Activity [11] of the same compound?
Answer: Its Activity is “Dose-dependent effect”.

Question: And the inhibition [12]?
Answer: The inhibition was “Active”.

Question: And the MBC [13]?
Answer: Its MBC is greater than 25 µg/mL.

Question: And the MIC [14]?
Answer: The MIC was 12.5 µg/mL (≈ 21.4 µM).

Question: What about the MBC [15] of the same compound?
Answer: The MBC was greater than 25 µg/mL.

Question: What about the MBC [16] of the same compound?
Answer: The MBC was greater than 25 µg/mL.

Question: What about the MIC [17] of the same compound?
Answer: Its MIC is greater than 25 µg/mL.

Question: And the AUC [18]?
Answer: Its AUC is 66281 ng·h/g.

Question: What about the MBC [19] of the same compound?
Answer: Its MBC is greater than 25 µg/mL.

Question: And the “log(activity)” value [20]?
Answer: The value was 0.03.

Question: What about the half-life [21] of the same compound?
Answer: Its half-life is 9.98 h.

Question: And the MBC [22]?
Answer: The MBC was 3.13 µg/mL (≈ 5.37 µM).

Question: What about the Cmax [23] of the same compound?
Answer: The Cmax was 2960 ng/mL.

Question: And the Cmax [24]?
Answer: The Cmax was 6070 ng/g.

Question: And the t1/2 [25]?
Answer: Its t1/2 is greater than 1 h.

Question: What about the AUC(0-inf) [26] of the same compound?
Answer: Its AUC(0-inf) is 2890 ng·h/mL.

Question: What about the MIC [27] of the same compound?
Answer: The MIC was greater than 25 µg/mL.

Question: What about the solubility [28] of the same compound?
Answer: Its solubility is 104.7 mg/mL (≈ 180000 µM).

Question: What about the “log(activity)” value [29] of the same compound?
Answer: Its value is 0.47.

From ChEMBL document CHEMBL4229550, “An antimycobacterial pleuromutilin analogue effective against dormant bacilli” (Bioorg Med Chem, 2018)
